Consider 18 molecules from ChEMBL document CHEMBL1126694, “Antitumor agents. 141. Synthesis and biological evaluation of novel thiocolchicine analogs: N-acyl-, N-aroyl-, and N-(substituted benzyl)deacetylthiocolchicines as potent cytotoxic and antimitotic compounds” (J Med Chem, 1993).

What all share (type): functional
The test system of one assay is A549. The assay can be described thus: In vitro cytotoxicity against A549/ATCC cell line. The following applies: Homo sapiens. In a few lines: (§1)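 Tested by the NCI in its tumor cell panel. GI50 (M) is reported as the concentration that caused 50% inhibition of tumor cell growth.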
The target of another assay is Tubulin. The experiment in a line: In vitro inhibition of tubulin polymerization.
Another assay has as its system SNB-19. The experiment in a line: In vitro cytotoxicity against SNB-19 cell line. The following applies: Homo sapiens. In a few lines: as §1
Another assay relates to SK-MEL-5. The experiment in a line: In vitro cytotoxicity against SK-MEL-5 cell line. The following applies: Homo sapiens. In a few lines: as §1
For the next assay, the system named is HCT-15. The assay can be described thus: In vitro cytotoxicity against HCT-15 cell line. The following applies: Homo sapiens. Summed up:
as §1

The subject of another assay is SR. The assay can be described thus: In vitro cytotoxicity against SR cell line. The following applies: Homo sapiens. Summed up: as §1
Another assay deals with DMS-114. The assay can be described thus: In vitro cytotoxicity against DMS114 cell line. The settings on record: Homo sapiens. Summed up:
as §1

For another assay, the system named is OVCAR. The assay can be described thus: In vitro cytotoxicity against OVCAR cell line. The settings on record: Homo sapiens. In a few lines:
as §1

Assay [1] is described as follows: In vitro cytotoxicity against RXF cell line. The following applies: Homo sapiens. Summed up:
as §1

Each structure is given as a SMILES string.

Turning to `COc1cc2c(c(OC)c1OC)-c1ccc(SC)c(=O)cc1[C@@H](NCc1ccc([N+](=O)[O-])cc1)CC2`, the GI50 with A549, in the assay with SNB-19, in the assay with SK-MEL-5, with HCT-15, in the assay with SR and in the assay on DMS-114 was below 10 nM in each case. The GI50 (in the assay on OVCAR; in assay [1]) was below 10 nM each time. This molecule also had an IC50 against Tubulin of 2800 nM.
On to `COc1cc2c(c(OC)c1OC)-c1ccc(SC)c(=O)cc1[C@@H](NC(=O)c1cccc([N+](=O)[O-])c1)CC2`, for which the GI50 with A549 is 33.1 nM; in the assay with SNB-19, 26.9 nM; with SK-MEL-5, 18.2 nM; in the assay on HCT-15, 26.9 nM; in the assay with SR, 8.51 nM; in the assay with DMS-114, 16.6 nM. The results for the GI50 (in the assay with OVCAR; in assay [1]) were 19.1 nM and 16.6 nM, respectively. The IC50 at Tubulin turned out to be 3400 nM.
As for `COc1ccc(CN[C@H]2CCc3cc(OC)c(OC)c(OC)c3-c3ccc(SC)c(=O)cc32)c(OC)c1OC`, the IC50 against Tubulin is 2500 nM. Besides, the GI50 in the assay with SK-MEL-5, in the assay on HCT-15, with SR, with DMS-114 and in the assay with OVCAR was below 10 nM throughout.
For the molecule `COc1cc(C(=O)N[C@H]2CCc3cc(OC)c(OC)c(OC)c3-c3ccc(SC)c(=O)cc32)cc(OC)c1OC`, the GI50 in the assay with A549 was 17 nM; in the assay on SK-MEL-5, below 10 nM; in the assay on SR, below 10 nM; in the assay on DMS-114 it was below 10 nM; with OVCAR, below 10 nM; in assay [1] it was 33.9 nM.
Regarding `CCOC(=O)c1c(OC)cc(C(=O)N[C@H]2CCc3cc(OC)c(OC)c(OC)c3-c3ccc(SC)c(=O)cc32)cc1OC`, the GI50 with A549 is 427 nM; with SNB-19, 324 nM; in the assay on SK-MEL-5, 45.7 nM; in the assay with HCT-15, 447 nM; in the assay on DMS-114, 26.3 nM; in the assay on OVCAR it was 32.4 nM. Also, the GI50 in [1] is 234 nM.
Turning to `COc1cc(CN[C@H]2CCc3cc(OC)c(OC)c(OC)c3-c3ccc(SC)c(=O)cc32)cc(OC)c1`, the GI50 in the assay on A549 is 37.1 nM; with SNB-19 it was 67.6 nM; in the assay on HCT-15, below 10 nM; with SR it was below 10 nM; with DMS-114, 16.6 nM; in assay [1] it was below 10 nM. At Tubulin, this molecule yielded an IC50 of 3400 nM.
On to `COc1cc2c(c(OC)c1OC)-c1ccc(SC)c(=O)cc1[C@@H](NC(=O)c1ccc(C#N)cc1)CC2`, for which the GI50 in the assay with A549, in the assay with SNB-19, with SK-MEL-5, with HCT-15, in the assay on SR and in the assay on DMS-114 was below 10 nM in each case. The molecule further showed a GI50 with OVCAR below 10 nM.
`COc1cc2c(c(OC)c1OC)-c1ccc(SC)c(=O)cc1[C@@H](NC(=O)c1ccc(Cl)cc1)CC2`: the GI50 in the assay on A549, in the assay on SNB-19, in the assay on SK-MEL-5, with HCT-15, in the assay with SR and with DMS-114 was below 10 nM in each case. For the same molecule, the GI50 (with OVCAR; in assay [1]) was below 10 nM in each case.
Take `COc1cc2c(c(OC)c1OC)-c1ccc(SC)c(=O)cc1[C@@H](NC(=O)c1ccc(OC(C)=O)cc1)CC2`: the GI50 in the assay with A549 is below 100 nM; in the assay with SNB-19, 21.4 nM; with SK-MEL-5 it was 19.5 nM; in the assay on HCT-15 it was below 100 nM; in the assay on SR, 7.76 nM; with DMS-114, 14.4 nM. In addition, the GI50 with OVCAR was 15.1 nM; in assay [1], 27.5 nM.
As for `COc1cc2c(c(OC)c1OC)-c1ccc(SC)c(=O)cc1[C@@H](NCc1cccc(C#N)c1)CC2`, the GI50 in the assay with A549, in the assay on SNB-19, in the assay with SK-MEL-5, with HCT-15, in the assay on SR and in the assay with DMS-114 was below 7.59 nM throughout. The GI50 (in the assay with OVCAR; in [1]) was below 7.59 nM each time. At Tubulin, the IC50 was 2500 nM.
Regarding `COc1cc2c(c(OC)c1OC)-c1ccc(SC)c(=O)cc1[C@@H](NCc1ccccc1[N+](=O)[O-])CC2`, the GI50 with A549, in the assay with SNB-19, in the assay with SK-MEL-5, in the assay with HCT-15, in the assay on DMS-114 and in the assay with OVCAR was below 10 nM each time. Moreover, in assay [1], the GI50 is below 10 nM. Further, on Tubulin, the midpoint of inhibition, the IC50, lay at 3200 nM.
Regarding `CCCCCC(=O)N[C@H]1CCc2cc(OC)c(OC)c(OC)c2-c2ccc(SC)c(=O)cc21`, the GI50 in the assay with A549, in the assay with SNB-19, in the assay on SK-MEL-5, in the assay on HCT-15, in the assay with SR and with DMS-114 was below 10 nM throughout. Moreover, the GI50 (with OVCAR; in assay [1]) was below 10 nM each time.
In the case of `COc1cc2c(c(OC)c1OC)-c1ccc(SC)c(=O)cc1[C@@H](NC(=O)c1ccc([N+](=O)[O-])cc1)CC2`, the GI50 in the assay with A549, in the assay on SNB-19, in the assay on SK-MEL-5, in the assay with HCT-15, in the assay with SR and in the assay on DMS-114 was below 10 nM throughout. Moreover, the GI50 (in the assay on OVCAR; in assay [1]) was below 10 nM throughout.
With `COc1cc2c(c(OC)c1OC)-c1ccc(SC)c(=O)cc1[C@@H](NC(=O)c1ccc(F)cc1)CC2`, the GI50 in the assay with A549 was 49 nM; in the assay on SNB-19 it was 28.8 nM; with SK-MEL-5, 30.2 nM; with HCT-15, 42.7 nM; in the assay on SR, 16.6 nM; in the assay on DMS-114 it was 26.9 nM. In addition, in the assay on OVCAR, the GI50 was 18.2 nM.
Take `COc1cc2c(c(OC)c1OC)-c1ccc(SC)c(=O)cc1[C@@H](NCc1ccc(F)cc1)CC2`: the GI50 in the assay on A549, in the assay on SNB-19, in the assay with SK-MEL-5, in the assay on HCT-15, in the assay on SR and with OVCAR was below 7.59 nM each time. Besides, in [1], the GI50 was below 7.59 nM. Moreover, it took 2300 nM to reach half-maximal inhibition against Tubulin (IC50).
Take `COc1cc2c(c(OC)c1OC)-c1ccc(SC)c(=O)cc1[C@@H](NCc1ccc(C#N)cc1)CC2`: the GI50 in the assay on A549, in the assay on SNB-19, with SK-MEL-5, with HCT-15, in the assay with SR and in the assay with DMS-114 was below 10 nM in each case. The GI50 (with OVCAR; in assay [1]) was below 10 nM throughout. Also, at Tubulin, the IC50 came to 2300 nM.
Turning to `COc1cc2c(c(OC)c1OC)-c1ccc(SC)c(=O)cc1[C@@H](NCc1cccc([N+](=O)[O-])c1)CC2`, the GI50 in the assay with A549 was below 10 nM; with SNB-19 it was below 10 nM; in the assay on SK-MEL-5 it was below 10 nM; in the assay on HCT-15 it was below 10 nM; in the assay on SR it was above 100000 nM; in the assay on DMS-114, below 10 nM. Besides, the GI50 (in the assay on OVCAR; in assay [1]) was below 10 nM in each case. For the same molecule, the IC50 on Tubulin was found to be 2800 nM.
Regarding `COc1cc2c(c(OC)c1OC)-c1ccc(OC)c(=O)cc1[C@@H](NC(C)=O)CC2` [COLCHICINE], the GI50 with A549, with SK-MEL-5, in the assay on HCT-15 and with OVCAR was below 63.1 nM each time.
